Test results: ChEMBL document CHEMBL3352384, “Synthesis and biological activity of new salicylanilide N,N-disubstituted carbamates and thiocarbamates” (Bioorg Med Chem, 2014)
Values after ≈ are worked out from the molar mass of the structure shown.

Legend:
[1] = tested on: Trichophyton mentagrophytes; experiment: Antimicrobial activity against Trichophyton mentagrophytes 445 after 72 hrs by microdilution method; format: functional; conditions: Trichophyton mentagrophytes, 445, 72 h
In short: (§1)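 Broth microdilution in RPMI 1640 with glutamine, with fluconazole and amphotericin B as references. For filamentous fungi, MIC is expressed as the IC50, i.e. the concentration giving 50% growth reduction versus control. Each determination was done twice.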

HepG2 = experiment: Cytotoxicity against human HepG2 cells assessed as reduction in cell viability after 24 hrs by MTS assay; format: cell-based; conditions: HepG2, 24 h
In short: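 HepG2 hepatocellular carcinoma cells (passage 3–4) were grown in Eagle's MEM with 10% FBS, 1% L-glutamine and non-essential amino acids. Compounds were added from DMSO at eight concentrations in triplicate, with 10% DMSO as the 0% viability control. Viability was read by tetrazolium salt reduction (CellTiter 96 AQueous One). IC50 is the concentration reducing viability to 50% of control.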

[2] = Selectivity index, ratio of IC50 for human HepG2 cells to MIC for Trichophyton mentagrophytes 445
[3] = tested on: Trichophyton mentagrophytes; experiment: Antimicrobial activity against Trichophyton mentagrophytes 445 after 120 hrs by microdilution method; format: functional; conditions: Trichophyton mentagrophytes, 445, 120 h; in short: as §1
[4] = Inhibition of Mycobacterium tuberculosis H37Rv isocitrate lyase assessed as glyoxylate phenyl hydrazone formation at 10 uM
[5] = tested on: Staphylococcus epidermidis; experiment: Antimicrobial activity against Staphylococcus epidermidis H 6966/08 after 48 hrs by microdilution method; format: functional; conditions: H 6966/08, 48 h
In short: (§2)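 Broth microdilution in Mueller-Hinton broth, compounds dissolved in DMSO, final concentrations 500 to 0.49 µM. Benzylpenicillin and bacitracin were run as comparators. MIC was taken as 95% (IC95) or greater growth reduction versus control. Each determination was done twice.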

Mycobacterium kansasii [6] = experiment: Antimycobacterial activity against Mycobacterium kansasii 235/80 assessed as complete growth inhibition after 21 days; format: functional; conditions: 235/80, 504 h
In short: (§3)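 Dilutions of M. kansasii inoculum were 10-4 for strain 235/80 and 10-5 for clinical isolate 6509/96. MIC was the lowest concentration giving complete growth inhibition, run in quadruplicate and repeated twice.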

Mycobacterium avium [7] = experiment: Antimycobacterial activity against Isoniazid, rifampicin, ofloxacin and ethambutol-resistant Mycobacterium avium 330/88 assessed as complete growth inhibition after 21 days; format: functional; conditions: 330/88, 504 h
In short: (§4)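 M. tuberculosis 331/88 (H37Rv) inoculum diluted 10-3, M. avium 330/88 diluted 10-5. MIC is the lowest concentration giving complete growth inhibition. Isoniazid and p-aminosalicylic acid as references. Quadruplicate, repeated twice.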

[8] = tested on: Staphylococcus epidermidis; experiment: Antimicrobial activity against Staphylococcus epidermidis H 6966/08 after 24 hrs by microdilution method; format: functional; conditions: H 6966/08, 24 h; in short: as §2
Mycobacterium kansasii [9] = experiment: Antimycobacterial activity against clinical isolate Mycobacterium kansasii 6509/96 assessed as complete growth inhibition after 14 days; format: functional; conditions: 6509/96, 336 h; in short: as §3
Mycobacterium kansasii [10] = experiment: Antimycobacterial activity against clinical isolate Mycobacterium kansasii 6509/96 assessed as complete growth inhibition after 7 days; format: functional; conditions: 6509/96, 168 h; in short: as §3
[11] = tested on: Mycobacterium tuberculosis; experiment: Antimycobacterial activity against Mycobacterium tuberculosis H37Rv 331/88 assessed as complete growth inhibition after 14 days; format: functional; conditions: H37Rv 331/88, 336 h; in short: as §4
[12] = Selectivity index, ratio of IC50 for human HepG2 cells to MIC for atypical mycobacteria
In short: (§5)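 Selectivity index = HepG2 IC50 / MIC. HepG2 cells (passage 3–4) grown in Eagle's MEM with 10% FBS, L-glutamine and non-essential amino acids. Compounds added from DMSO, eight concentrations in triplicate, tetrazolium-reduction colorimetric read-out. IC50 is the concentration reducing viability to 50% of control; 10% DMSO as 0% viability.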

Staphylococcus aureus [13] = experiment: Antimicrobial activity against Staphylococcus aureus CCM 4516/08 after 24 hrs by microdilution method; format: functional; conditions: CCM 4516/08, 24 h
In short: (§6)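 Mueller-Hinton broth microdilution; compounds dissolved in DMSO, final concentrations 500 to 0.49 µM. […] Benzylpenicillin and bacitracin as comparators. Each determination done twice.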

Staphylococcus aureus [14] = experiment: Antimicrobial activity against methicillin-resistant Staphylococcus aureus H 5996/08 after 24 hrs by microdilution method; format: functional; conditions: H 5996/08, 24 h; in short: as §6
Mycobacterium kansasii [15] = experiment: Antimycobacterial activity against Mycobacterium kansasii 235/80 assessed as complete growth inhibition after 7 days; format: functional; conditions: 235/80, 168 h; in short: as §3
[16] = Selectivity index, ratio of IC50 for human HepG2 cells to MIC for methicillin-resistant Staphylococcus aureus H 5996/08; in short: as §5
[17] = Selectivity index, ratio of IC50 for human HepG2 cells to MIC for Mycobacterium tuberculosis H37Rv; format: toxicity, cell-based; conditions: read-out: Selectivity Index
In short: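 Selectivity index = HepG2 IC50 / MIC. HepG2 cells (passage 3–4) grown in Eagle's MEM with 10% FBS, L-glutamine and non-essential amino acids. Compounds added from DMSO, eight concentrations in triplicate, tetrazolium-reduction colorimetric read-out.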

[18] = tested on: Mycobacterium tuberculosis; experiment: Antimycobacterial activity against Mycobacterium tuberculosis H37Rv 331/88 assessed as complete growth inhibition after 21 days; format: functional; conditions: H37Rv 331/88, 504 h; in short: as §4
Mycobacterium avium [19] = experiment: Antimycobacterial activity against Isoniazid, rifampicin, ofloxacin and ethambutol-resistant Mycobacterium avium 330/88 assessed as complete growth inhibition after 14 days; format: functional; conditions: 330/88, 336 h; in short: as §4
Mycobacterium kansasii [20] = experiment: Antimycobacterial activity against clinical isolate Mycobacterium kansasii 6509/96 assessed as complete growth inhibition after 21 days; format: functional; conditions: 6509/96, 504 h; in short: as §3
Enterococcus sp. [21] = experiment: Antimicrobial activity against Enterococcus sp. J 14365/08 after 48 hrs by microdilution method; format: functional; conditions: J 14365/08, 48 h; in short: as §2
Mycobacterium kansasii [22] = experiment: Antimycobacterial activity against Mycobacterium kansasii 235/80 assessed as complete growth inhibition after 14 days; format: functional; conditions: 235/80, 336 h; in short: as §3
Staphylococcus aureus [23] = experiment: Antimicrobial activity against Staphylococcus aureus CCM 4516/08 after 48 hrs by microdilution method; format: functional; conditions: CCM 4516/08, 48 h; in short: as §6
Enterococcus sp. [24] = experiment: Antimicrobial activity against Enterococcus sp. J 14365/08 after 24 hrs by microdilution method; format: functional; conditions: J 14365/08, 24 h; in short: as §2
Staphylococcus aureus [25] = experiment: Antimicrobial activity against methicillin-resistant Staphylococcus aureus H 5996/08 after 48 hrs by microdilution method; format: functional; conditions: H 5996/08, 48 h; in short: as §6

SMILES | MIC [1] [µM] | IC50 (HepG2) [µM] | Selectivity Index [2] | MIC [3] [µM] | inhibition [4] [%] | MIC [5] [µM] | MIC (Mycobacterium kansasii [6]) [µM] | MIC (Mycobacterium avium [7]) [µM] | MIC [8] [µM] | MIC (Mycobacterium kansasii [9]) [µM] | MIC (Mycobacterium kansasii [10]) [µM] | MIC [11] [µM] | Selectivity Index [12] | MIC (Staphylococcus aureus [13]) [µM] | MIC (Staphylococcus aureus [14]) [µM] | Selectivity Index [16] | MIC (Enterococcus sp. [21]) [µM] | MIC (Staphylococcus aureus [23]) [µM] | MIC (Enterococcus sp. [24]) [µM] | MIC (Staphylococcus aureus [25]) [µM] | further results
C[C@@H]1[C@H](O)[C@@H](C)/C=C/C=C/C=C/C=C/C=C/C=C/C=C/[C@H](O[C@@H]2O[C@H](C)[C@@H](O)[C@H](N)[C@@H]2O)C[C@@H]2O[C@](O)(C[C@@H](O)C[C@@H](O)[C@H](O)CC[C@@H](O)C[C@@H](O)CC(=O)O[C@H]1C)C[C@H](O)[C@H]2C(=O)O [AMPHOTERICIN B] | 1.95 (≈ 1.8 µg/mL) | 2.5 | 1.3 | 1.95 (≈ 1.8 µg/mL) |  |  |  |  |  |  |  |  |  |  |  |  |  |  |  |  | 
CN(C)C(=S)Oc1ccc(Cl)cc1C(=O)Nc1ccc(Br)cc1 | 1.95 (≈ 0.807 µg/mL) | 85.6 | 843.9 | 1.95 (≈ 0.807 µg/mL) | 11 | 0.49 (≈ 0.203 µg/mL) | 16 (≈ 6.62 µg/mL) | 16 (≈ 6.62 µg/mL) | 0.49 (≈ 0.203 µg/mL) | 32 (≈ 13.2 µg/mL) | 16 (≈ 6.62 µg/mL) | 8 (≈ 3.31 µg/mL) | 2.7 | 0.49 (≈ 0.203 µg/mL) | 0.49 (≈ 0.203 µg/mL) | 174.8 | > 500 | 0.49 (≈ 0.203 µg/mL) | > 500 | 0.49 (≈ 0.203 µg/mL) | MIC (Mycobacterium kansasii [15]): 16 µM (≈ 6.62 µg/mL); selectivity ratio [17]: 10.7; MIC [18]: 8 µM (≈ 3.31 µg/mL); MIC (Mycobacterium avium [19]): 16 µM (≈ 6.62 µg/mL); MIC (Mycobacterium kansasii [20]): 32 µM (≈ 13.2 µg/mL); MIC (Mycobacterium kansasii [22]): 16 µM (≈ 6.62 µg/mL)
CN(C)C(=O)Oc1ccc(Cl)cc1C(=O)Nc1ccc(Cl)cc1 | 31.2 (≈ 11 µg/mL) | 189 | 6 | 31.2 (≈ 11 µg/mL) | 6 | 125 (≈ 44.2 µg/mL) | 62.5 (≈ 22.1 µg/mL) | 62.5 (≈ 22.1 µg/mL) | 125 (≈ 44.2 µg/mL) | 125 (≈ 44.2 µg/mL) | 62.5 (≈ 22.1 µg/mL) | 16 (≈ 5.65 µg/mL) | 1.5 | 62.5 (≈ 22.1 µg/mL) | 62.5 (≈ 22.1 µg/mL) | 1.5 | > 125 | 125 (≈ 44.2 µg/mL) | 125 (≈ 44.2 µg/mL) | 125 (≈ 44.2 µg/mL) | MIC (Mycobacterium kansasii [15]): 62.5 µM (≈ 22.1 µg/mL); selectivity ratio [17]: 11.8; MIC [18]: 16 µM (≈ 5.65 µg/mL); MIC (Mycobacterium avium [19]): 62.5 µM (≈ 22.1 µg/mL); MIC (Mycobacterium kansasii [20]): 125 µM (≈ 44.2 µg/mL); MIC (Mycobacterium kansasii [22]): 62.5 µM (≈ 22.1 µg/mL)
CN(C)C(=S)Oc1ccc(Cl)cc1C(=O)Nc1ccc(C(F)(F)F)cc1 | 500 (≈ 201 µg/mL) | 67.3 | <1 | 500 (≈ 201 µg/mL) | 12 | 31.2 (≈ 12.6 µg/mL) | 32 (≈ 12.9 µg/mL) | 16 (≈ 6.45 µg/mL) | 31.2 (≈ 12.6 µg/mL) | 32 (≈ 12.9 µg/mL) | 16 (≈ 6.45 µg/mL) | 4 (≈ 1.61 µg/mL) | 2.1 | 7.81 (≈ 3.15 µg/mL) | 7.81 (≈ 3.15 µg/mL) | 8.6 | > 500 | 7.81 (≈ 3.15 µg/mL) | > 500 | 7.81 (≈ 3.15 µg/mL) | MIC (Mycobacterium kansasii [15]): 16 µM (≈ 6.45 µg/mL); selectivity ratio [17]: 16.8; MIC [18]: 4 µM (≈ 1.61 µg/mL); MIC (Mycobacterium avium [19]): 16 µM (≈ 6.45 µg/mL); MIC (Mycobacterium kansasii [20]): 32 µM (≈ 12.9 µg/mL); MIC (Mycobacterium kansasii [22]): 32 µM (≈ 12.9 µg/mL)
CN(C)C(=S)Oc1ccc(Cl)cc1C(=O)Nc1ccc(F)cc1 | 7.81 (≈ 2.76 µg/mL) | 117 | 15 | 7.81 (≈ 2.76 µg/mL) | 7 | 31.2 (≈ 11 µg/mL) | 32 (≈ 11.3 µg/mL) | 32 (≈ 11.3 µg/mL) | 31.2 (≈ 11 µg/mL) | 32 (≈ 11.3 µg/mL) | 16 (≈ 5.65 µg/mL) | 8 (≈ 2.82 µg/mL) | 3.7 | 15.6 (≈ 5.51 µg/mL) | 31.2 (≈ 11 µg/mL) | 3.7 | > 500 | 31.2 (≈ 11 µg/mL) | > 500 | 31.2 (≈ 11 µg/mL) | MIC (Mycobacterium kansasii [15]): 16 µM (≈ 5.65 µg/mL); selectivity ratio [17]: 7.3; MIC [18]: 16 µM (≈ 5.65 µg/mL); MIC (Mycobacterium avium [19]): 32 µM (≈ 11.3 µg/mL); MIC (Mycobacterium kansasii [20]): 32 µM (≈ 11.3 µg/mL); MIC (Mycobacterium kansasii [22]): 32 µM (≈ 11.3 µg/mL)
CC1(C)S[C@@H]2[C@H](NC(=O)Cc3ccccc3)C(=O)N2[C@H]1C(=O)O [PENICILLIN G] |  | > 10000 |  |  |  | 250 (≈ 83.6 µg/mL) |  |  | 250 (≈ 83.6 µg/mL) |  |  |  |  | 0.98 (≈ 0.328 µg/mL) | 62.5 (≈ 20.9 µg/mL) | >10.2 | 15.6 (≈ 5.22 µg/mL) | 0.98 (≈ 0.328 µg/mL) | 7.81 (≈ 2.61 µg/mL) | 125 (≈ 41.8 µg/mL) | 
